Key:
[1] = Solubility in PBS at pH 7.4 after 24 hrs by LC-MS/MS analysis; format: physicochemical
Summary of the method: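 10 mM DMSO stock diluted 1:50 into PBS pH 7.4 or MeOH. Shaken 24 h at room temperature, centrifuged, filtered (0.45 μm), diluted tenfold in MeOH. Analysed by LC-MS/MS (SIM or MRM). Solubility from the PBS/MeOH ratio of mass signal areas.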

[2] = Inhibition of Mycobacterium tuberculosis EthR assessed as inhibition of EthR-DNA interaction after 3 mins by SPR assay
Summary of the method: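 106-bp biotinylated ethA/ethR intergenic DNA immobilised on a streptavidin chip (about 75 RU). An irrelevant 113-bp bla fragment in the reference channel; signal taken as the channel difference. Preincubated 5 min at 37 °C, injected at 20 μL/min for 3 min at 25 °C. Response read at end of injection; IC50 from dose-response.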

[3] = system: Mycobacterium tuberculosis; assay: Binding affinity to Mycobacterium tuberculosis EthR assessed as change in melting temperature at 20 uM by thermal shift assay
Summary of the method: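 Protein unfolding tracked with SYPRO Orange in a real-time PCR instrument. Ligand at 20 μM in EthR buffer (10 mM Tris/HCl, 300 mM NaCl, 0.1 mM EDTA, pH 7.5). Heated 37 to 85 °C at 0.04 °C/s, fluorescence read at Ex/Em 465/510 nm. ΔTm taken as the holo minus apo melting temperature.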

[4] = system: Mycobacterium tuberculosis; assay: Antimicrobial activity against Mycobacterium tuberculosis H37Rv expressing GFP infected in mouse RAW264.7 cells assessed as concentration required to potentiate 0.1 ug/ml […] to inhibit microbial growth by 50% by fluorescence assay; format: functional, organism-based
Summary of the method: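 RAW264.7 macrophages infected with H37Rv-GFP at MOI 1:1 for 2 h at 37 °C with shaking. Extracellular bacilli killed with amikacin (20 μM, 1 h). Infected cells added to compound serial dilutions (ten 2-fold) with ethionamide fixed at 0.1 μg/mL, 5 days at 37 °C, 5% CO2. SYTO 60 stained; confocal imaging gives percent infected cells and cell number. Two replicates averaged.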

Structure (SMILES)	solubility at 24 h [1]	IC50 [2]	ΔTm [3]	EC50 [4]
C#CCNS(=O)(=O)c1ccc(I)cc1	> 200 µM	160 µM	0.1 °C	> 10 µM
Cc1nc(-c2ccc(S(=O)(=O)NCC(F)(F)F)cc2)cs1	–	–	6.3 °C	7.9 µM
CC(=O)Nc1ccc(-c2ccc(S(=O)(=O)NCCC(C)C)cc2)cc1	–	–	2 °C	> 10 µM
Cc1nc(-c2ccc(S(=O)(=O)NCCC(C)(C)C)cc2)cs1	–	–	2.3 °C	> 20 µM
CC(C)CCNS(=O)(=O)c1ccc(-n2cccn2)cc1	–	–	1.9 °C	> 10 µM
CCCS(=O)(=O)NCc1nc(-c2ccc(C(=O)NCCC(F)(F)F)cc2)cs1	1.3 µg/mL	0.56 µM	6.6 °C	0.32 µM
Cc1nc(-c2ccc(S(=O)(=O)NCCCC(F)(F)F)cc2)cs1	–	–	6.6 °C	> 2.5 µM
CC(C)CCNS(=O)(=O)c1ccc(-c2ccc(F)cc2)cc1	–	–	2.2 °C	> 10 µM
CCOC(=O)c1ccc(S(=O)(=O)NCCC(C)C)cc1	–	–	4.3 °C	10 µM
Cc1nc(-c2ccc(S(=O)(=O)NCCC(C)C)cc2)cs1	6.6 µg/mL	4.9 µM	6.1 °C	5.7 µM
CC(C)CCNS(=O)(=O)c1ccc(I)cc1	–	–	1.9 °C	> 10 µM
CC(C)CCNS(=O)(=O)c1ccc(CCC(C)C)cc1	–	–	3.2 °C	6.3 µM
CC(C)CCNS(=O)(=O)c1ccc(-c2cnco2)cc1	–	–	1.2 °C	> 10 µM
CCCCOc1ccc(S(=O)(=O)NCCC(C)C)cc1	–	–	3.6 °C	> 10 µM
CC(C)CCNS(=O)(=O)c1ccc(N2CCCC2=O)cc1	–	–	0.6 °C	> 10 µM
Cc1nc(-c2ccc(C(=O)NCCC(F)(F)F)cc2)cs1	14.7 µg/mL	0.4 µM	11.2 °C	0.08 µM
COc1ccc(-c2ccc(S(=O)(=O)NCCC(C)C)cc2)cc1	–	–	3.7 °C	> 10 µM
Cc1nc(-c2ccc(S(=O)(=O)NCCC(F)(F)F)cc2)cs1	14.5 µg/mL	0.55 µM	8.5 °C	0.29 µM
O=C(NCCC(F)(F)F)c1ccc(C#CCNS(=O)(=O)c2ccccc2)cc1	3 µg/mL	3.9 µM	4.2 °C	0.23 µM
